Hits are enriched below; roughly 1.3% of the tested compounds scored in any of these assays.
JMJD2C inh = human JMJD2C demethylase inhibition; inhibition, % at 2.35 µM; hit rate 0.069% among 330,000; GST-JMJD2C(1-420) H3K9me3 demethylation, DELFIA europium; Q9H3R0;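 active means more than half of a compound's replicate wells show inhibition beyond 50%, single wells judged on their own value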;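 further: signal counts dimethyl H3K9 product captured on neutravidin plate; 0% = median of DMSO wells and 100% = 0.3 times that DMSO median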
VLA-4 inh = inhibition in a human VLA-4 binding assay; hit rate 0.2% among 330,000; AID 2557; P13612; inhibition, % (about 7 µM as worked out from the volumes in the protocol); VLA-4 expressing cells, ligand binding flow cytometry; in the data active means inhibition above about 50%
procasp7 counter = activates human procaspase-7, counter-screen for procaspase-3 activators; P55210; recombinant procaspase-7, Ac-DEVD-pNA absorbance 405 nm; D23A/D198A/D206A triple mutant, cannot self-cleave; scale: DMSO 0, 5 µM enzyme 100; activation, % at 8.5 µM; hit rate 0.093% among 330,000;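 active means percent activation above the screen-wide mean plus 3 SD, cut at about 25% in these data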
Target sequence (P55210 whole entry D23A/D198A/D206A): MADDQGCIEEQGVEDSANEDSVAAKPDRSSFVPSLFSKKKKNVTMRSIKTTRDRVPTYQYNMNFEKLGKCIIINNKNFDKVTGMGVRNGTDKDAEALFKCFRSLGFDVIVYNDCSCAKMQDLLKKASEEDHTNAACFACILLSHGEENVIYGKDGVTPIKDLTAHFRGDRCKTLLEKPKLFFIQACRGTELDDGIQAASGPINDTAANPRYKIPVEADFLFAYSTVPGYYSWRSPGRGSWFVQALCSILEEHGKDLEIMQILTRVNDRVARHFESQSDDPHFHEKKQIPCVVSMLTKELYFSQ
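Assay system: Uncleavable procaspase-7 mutant enzyme / Input: 2 µM procaspase-7 mutant as dispensed / Dosing: single nominal 8.5 µM compound dose, 0.8% DMSO final / Timing: 1 h enzyme–compound preincubation and 2 h substrate reaction, both 25 °C / Detection: p-Nitroaniline absorbance at 405 nm, read at 0 and 120 min / Replication: singlicate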
GRK2 aptamer HTS = inhibitors of human GRK2 displacing RNA aptamer | bead flow cytometry, FAM-aptamer displacement from GRK2 | inhibition of aptamer binding, % at 10 µM | hit rate 0.59% among 330,000 | AID 488847;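 active means inhibition of aptamer binding above 40%, roughly 3 SD of noise, on plates passing a quality check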;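 further: median bead fluorescence of bound FAM aptamer so fluorescent compounds give negative values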
Lipid droplet = hepatic lipid droplet formation modulation; AML12 mouse hepatocytes, oleate lipid droplets, BODIPY imaging; inhibition, % at 6.5 µM; hit rate 0.4% among 240,000;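 active means lipid droplet intensity inhibited by at least 50%, with more than 500 cells counted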
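Test system: AML12 hepatocytes (mouse); reagent: oleate loading, 100 µM; dosing: one dose, 6.5 µM compound; incubation: overnight exposure; signal: fluorescence imaging, 20x objective, two fields per well; read-out basis: % inhibition of corrected integrated BODIPY droplet signal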
proCasp3 act = activates human procaspase-3; P42574; recombinant procaspase-3 D3A, Ac-DEVD-pNA absorbance 405 nm; activation, % at 8.5 µM; hit rate 0.11% among 330,000; AID 463141;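 active means activation above the mean of all tested compounds plus 3 SD, cut at about 21% in these data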;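 further: 0% = DMSO alone and 100% = DMSO wells spiked with extra 5 µM PC-3 D3A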
Target sequence (P42574 whole entry D9A/D28A/D175A): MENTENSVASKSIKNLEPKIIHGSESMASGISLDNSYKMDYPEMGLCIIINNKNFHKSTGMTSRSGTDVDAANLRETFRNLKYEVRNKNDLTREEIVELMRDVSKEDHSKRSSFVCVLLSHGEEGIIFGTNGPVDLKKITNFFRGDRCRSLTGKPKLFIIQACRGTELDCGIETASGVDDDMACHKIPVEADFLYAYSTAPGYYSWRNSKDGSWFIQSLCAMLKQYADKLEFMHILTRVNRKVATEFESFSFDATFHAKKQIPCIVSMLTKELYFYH
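Technique: 405 nm absorbance of p-nitroaniline, reads at 0 and 120 min; Test system: Procaspase-3 D3A mutant; Incubation: 1 h enzyme-compound preincubation, then 2 h substrate reaction, 25 °C; Repeats: singlicate, each compound tested once; Benchmarks: low control DMSO wells, high control DMSO plus 5 µM PC-3 D3A.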
* marks the source's active call; other numbers are inactive results; . = no result shown.

SMILES	JMJD2C inh	VLA-4 inh	procasp7 counter	GRK2 aptamer HTS	Lipid droplet	proCasp3 act
COc1cc(C(=O)ONC(=O)c2ccc(OC(F)F)cc2)cc(OC)c1OC	-21	-6	8	3	-10	-3
O=C(O)C1Nc2c(O)cccc2C2C=CCC12 (stereo unspecified)	10	-303	7	3	-7	1
Cn1cc(C(=O)N/N=C/c2c(O)ccc3ccccc23)ccc1=O	1	14	-12	2	-26	4
CCCCn1c(C(C)O)nc2ccccc21 (stereo unspecified)	7	1	-14	0	-2	5
O=c1[nH]cc(N=Cc2cc(Cl)cc(Cl)c2O)c(=O)[nH]1	66*	-2	-11	5	2	6
COc1ccc(N2CCN(C(=O)CCC(=O)N3Cc4ccccc4Oc4ncccc43)CC2)cc1	23	9	-8	3	16	0
CC(C)OC(=O)CSc1nc2c(cc1C#N)CCCCC2	-2	4	1	1	14	3
COc1ccc(Oc2nc(C)nc3c2oc2ccccc23)cc1	5	-6	3	13	.	-3
COc1ccccc1CNC(=O)c1ccc2nc3[nH]c4ccccc4c3nc2c1	1	8	-2	0	73*	-3
CC(C)NC(=O)N(C)C[C@H]1Oc2ccc(NS(=O)(=O)c3ccccc3)cc2C(=O)N([C@H](C)CO)C[C@H]1C	54*	-2	16	2	.	-3
CCOC(=O)/C(=C/c1ccc(N2CCC(c3ccccc3)=N2)cc1)C(C)=O	-15	.	.	.	12	.
CCO[C@@H]1OC(C(=O)NC2CC2)=C[C@H](c2c[nH]c3ccccc23)[C@H]1CCCO	52*	20	-4	6	-6	2
O=C(O)C1Nc2c(Cl)cc(Cl)cc2C2C=CCC12 (stereo unspecified)	7	-12	-5	72*	13	1
O=C(CN1C(=O)/C(=C/c2ccco2)SC1=S)NC1CCS(=O)(=O)C1 (stereo unspecified)	27	-7	-13	45*	9	-18
COc1ccc(NC(=O)N(C)C[C@H]2Oc3c(NS(=O)(=O)c4cn(C)cn4)cccc3C(=O)N([C@H](C)CO)C[C@@H]2C)cc1	58*	43	1	1	.	6
CN(C)C(=O)CCc1ccc2c3c([nH]c2c1)[C@]1(C)[C@@H](C(=O)N2CCCCC2)C[C@H](CC(=O)NCc2ccco2)C(=O)N1CC3	.	.	11	0	.	-4
CC(=O)Nc1ccc(OC(=O)c2cc3cc(Br)cc(Br)c3oc2=O)cc1	-3	-18	3	95*	-1	2
C#Cc1cccc(-n2nnc(C(=O)OC)c2-c2ccccc2)c1	-20	-1	-9	0	.	-8
CN(C)C(=O)CCc1ccc2c3c([nH]c2c1)[C@]1(C)[C@@H](C(=O)N2CCOCC2)C[C@H](CC(=O)NCc2cccc(C(F)(F)F)c2)C(=O)N1CC3	.	.	3	5	.	-2
COc1ccc(/C=N/Nc2cc(=O)n(C)c(=O)n2C)cc1OC	52*	12	-1	3	-14	-6
O=C(N/N=C/c1cn(-c2ccccc2)nc1-c1cc2ccccc2o1)c1c[nH]c2ccccc12	-6	0	-3	0	52*	0
COc1ccc(OC)c(NC(=O)Nc2cccc3ccccc23)c1	-3	10	-7	1	37	-3
CCn1c(SCC(=O)Nc2nc(C)cs2)nnc1-c1ccncc1	54*	7	2	0	2	6
COc1ccccc1CN(C)C(=O)c1ccc(S(=O)(=O)NCc2ccco2)cc1	16	34	0	44*	.	7
CCc1cc(CNC(=O)c2ccc(OC3CCN(CCc4ccccc4)CC3)cc2)on1	1	-104	11	49*	3	3
SMILES	JMJD2C inh	VLA-4 inh	procasp7 counter	GRK2 aptamer HTS	Lipid droplet	proCasp3 act
COc1cccc(CNC(=O)C2CCN(Cc3cnn(-c4ccccc4)c3-n3cccc3)CC2)c1	2	-2	-1	1	.	-2
COc1ccc(-c2ccc(=O)n(Cc3cccc([N+](=O)[O-])c3)n2)cc1	9	1	8	1	52*	-3
COc1ccc(S(=O)(=O)N2CCC(C(=O)NCc3ccncc3)CC2)cc1OC	20	2	4	0	-17	1
CCN(C[C@H]1N[C@@](C)(C(=O)OC)[C@H]2C(=O)N(C)C(=O)[C@@H]12)C(=O)Nc1ccccc1	54*	25	1	6	.	-2
Cc1cccc(C)c1NS(=O)(=O)c1cc2c3c(c1)CC(=O)N3CCC2	54*	-6	-8	0	-32	-3
Cc1ccc(SCc2cc(=O)n(C)[nH]2)cc1	-2	-2	-9	1	-3	0
COc1cc(/C(C)=N/Nc2ccc(C(=O)O)cc2)cc(OC)c1OC	-2	7	0	71*	12	3
O=C(c1ccc(CSc2nc3ccncc3[nH]2)cc1)N1CCN(c2cccc(Cl)c2)CC1	9	7	-4	0	-22	-11
Cc1oc(=O)cc(OCc2ccccc2)c1C	.	.	9	45*	.	9
O=C(CSC(=S)N1CCCC1)c1cc(Br)cc(Br)c1O	58*	-25	-4	1	-1	-8
C/C(=N\NS(=O)(=O)c1ccccc1)c1cccc(NC(=O)c2cccc(Cl)c2)c1	-6	25	9	60*	-3	-1
O=C(O)C1Nc2ccc(Br)cc2C2C=CCC12 (stereo unspecified)	6	-2	0	77*	-4	-3
CCN(CC(=O)Nc1cc(Cl)ccc1C)C(=O)c1ccc(N2CCCC2=O)cc1	-7	4	-15	0	.	5
Cc1ccccc1C(=O)Nc1ccnn1C1CCN(Cc2ccccn2)CC1	6	0	4	2	20	-9
Cc1ccsc1/C=N/NC(=O)CNC(=O)c1cccc([N+](=O)[O-])c1C	-2	56*	0	2	7	-2

Compound activity from PubChem BioAssay.
